From ChEMBL document CHEMBL1667771, “The discovery of furo[2,3-c]pyridine-based indanone oximes as potent and selective B-Raf inhibitors” (Bioorg Med Chem Lett, 2011)

What was measured:
[1] = target: T1, Serine/threonine-protein kinase B-raf (Homo sapiens, UniProt P15056, V600E); experiment: Inhibition of B-Raf V600E mutant
[2] = target: T1, Serine/threonine-protein kinase B-raf; experiment: Inhibition of B-Raf V600E mutant assessed as inhibition of phosphorylated ERK production by cell based assay
In short: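 Cell-based readout of phospho-ERK production. The IC50 is the average of three experiments.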

[3] = target: Cytochrome P450 3A4 (Homo sapiens, UniProt P08684); experiment: Inhibition of CYP3A4; format: ADME
[4] = target: Cytochrome P450 2C19 (Homo sapiens, UniProt P33261); experiment: Inhibition of CYP2C19; format: ADME
[5] = target: T2, Cytochrome P450 1A2 (Homo sapiens, UniProt P05177); experiment: Inhibition of CYP1A2; format: ADME
T2 sequence (P05177 whole entry): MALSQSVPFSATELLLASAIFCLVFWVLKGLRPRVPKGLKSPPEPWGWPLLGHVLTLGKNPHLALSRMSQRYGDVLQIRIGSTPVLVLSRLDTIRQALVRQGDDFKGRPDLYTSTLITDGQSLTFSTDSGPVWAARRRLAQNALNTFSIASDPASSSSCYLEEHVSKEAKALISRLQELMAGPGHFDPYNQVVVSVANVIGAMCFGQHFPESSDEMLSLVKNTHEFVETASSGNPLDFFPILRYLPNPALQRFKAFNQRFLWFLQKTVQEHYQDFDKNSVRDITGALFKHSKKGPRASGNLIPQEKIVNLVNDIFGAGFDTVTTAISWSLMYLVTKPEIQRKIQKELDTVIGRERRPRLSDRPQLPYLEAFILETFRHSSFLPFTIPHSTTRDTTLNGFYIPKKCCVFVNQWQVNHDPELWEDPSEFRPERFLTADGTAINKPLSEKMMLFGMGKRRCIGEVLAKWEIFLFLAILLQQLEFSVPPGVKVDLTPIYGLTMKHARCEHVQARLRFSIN

[6] = Permeability of the compound across human Caco2 cells; format: ADME, cell-based; conditions: caco-2, read-out: permeability
In short: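 Caco-2 permeability is reported as a class: low (<2 × 10^-6 cm/s), medium (2–8 × 10^-6 cm/s), high (>8 × 10^-6 cm/s).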

[7] = test system: Caco-2; experiment: Permeability ratio of the compound across human Caco2 cells; format: ADME, cell-based
[8] = Aqueous solubility of the compound at pH 6.5; format: physicochemical

T1 sequence (P15056 2-766 V600E limits assumed): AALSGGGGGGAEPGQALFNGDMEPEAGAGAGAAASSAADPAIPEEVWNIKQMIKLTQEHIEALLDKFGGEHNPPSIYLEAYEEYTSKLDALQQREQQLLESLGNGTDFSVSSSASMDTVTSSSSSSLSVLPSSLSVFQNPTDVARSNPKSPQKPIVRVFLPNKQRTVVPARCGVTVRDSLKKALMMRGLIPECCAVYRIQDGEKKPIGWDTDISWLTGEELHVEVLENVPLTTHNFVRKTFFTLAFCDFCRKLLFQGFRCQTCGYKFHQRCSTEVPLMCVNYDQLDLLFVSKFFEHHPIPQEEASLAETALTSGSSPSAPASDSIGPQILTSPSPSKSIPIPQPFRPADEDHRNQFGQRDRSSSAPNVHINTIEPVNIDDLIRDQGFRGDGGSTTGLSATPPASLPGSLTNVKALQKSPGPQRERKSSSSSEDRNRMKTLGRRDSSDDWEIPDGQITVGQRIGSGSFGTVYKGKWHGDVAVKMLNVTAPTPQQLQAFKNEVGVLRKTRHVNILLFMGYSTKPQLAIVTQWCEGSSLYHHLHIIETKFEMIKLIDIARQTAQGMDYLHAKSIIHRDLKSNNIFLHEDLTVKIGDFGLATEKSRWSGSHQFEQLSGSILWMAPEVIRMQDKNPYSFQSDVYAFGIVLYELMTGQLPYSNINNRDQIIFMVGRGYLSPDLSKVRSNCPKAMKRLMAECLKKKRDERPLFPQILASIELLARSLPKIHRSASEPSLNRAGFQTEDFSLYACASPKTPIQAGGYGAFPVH
Cytochrome P450 3A4, sequence (P08684 whole entry): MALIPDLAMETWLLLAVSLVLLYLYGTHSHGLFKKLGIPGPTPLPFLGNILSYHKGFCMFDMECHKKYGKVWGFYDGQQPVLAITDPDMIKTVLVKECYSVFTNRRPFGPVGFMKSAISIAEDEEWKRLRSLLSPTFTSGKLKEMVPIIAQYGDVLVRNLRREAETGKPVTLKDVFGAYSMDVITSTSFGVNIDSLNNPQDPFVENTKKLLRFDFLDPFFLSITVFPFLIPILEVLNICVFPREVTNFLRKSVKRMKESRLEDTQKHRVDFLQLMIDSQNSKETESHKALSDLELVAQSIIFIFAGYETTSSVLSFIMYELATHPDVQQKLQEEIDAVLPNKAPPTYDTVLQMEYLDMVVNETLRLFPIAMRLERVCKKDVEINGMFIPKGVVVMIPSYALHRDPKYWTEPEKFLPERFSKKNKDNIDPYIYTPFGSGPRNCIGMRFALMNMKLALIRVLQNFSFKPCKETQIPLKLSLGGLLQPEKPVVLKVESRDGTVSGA
Cytochrome P450 2C19, sequence (P33261 whole entry): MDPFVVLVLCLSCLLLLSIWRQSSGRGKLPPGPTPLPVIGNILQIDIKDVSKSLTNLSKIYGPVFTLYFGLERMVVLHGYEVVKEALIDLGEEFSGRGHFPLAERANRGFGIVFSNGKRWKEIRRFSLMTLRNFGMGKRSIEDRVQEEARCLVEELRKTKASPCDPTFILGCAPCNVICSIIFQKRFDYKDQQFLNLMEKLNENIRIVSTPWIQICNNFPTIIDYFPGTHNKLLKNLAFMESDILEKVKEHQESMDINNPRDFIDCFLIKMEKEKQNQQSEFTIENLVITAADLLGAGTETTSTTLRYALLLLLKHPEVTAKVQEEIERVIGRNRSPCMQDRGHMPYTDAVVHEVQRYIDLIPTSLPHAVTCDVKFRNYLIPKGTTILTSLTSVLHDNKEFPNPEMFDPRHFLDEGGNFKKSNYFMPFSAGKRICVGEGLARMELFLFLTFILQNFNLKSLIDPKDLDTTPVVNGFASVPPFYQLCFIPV

SMILES | IC50 [1] [nM] | IC50 [2] [nM] | other results
NCc1ccc(Nc2c(-c3ccccc3)nc3cnccn23)cc1 | 1400 | – | –
Cc1nc2cnccn2c1Nc1ccc(Cl)cc1 | 1200 | – | –
Oc1cc(-c2nc(-c3ccccc3)[nH]c2-c2ccncc2)ccc1Cl | 10 | – | –
CN(C)CCNC(=O)c1sc2cnccc2c1Nc1ccc2c(c1)CC/C2=N/O | 52 | 8200 | –
CCOC(=O)c1oc2cnccc2c1Nc1ccc2c(c1)CC/C2=N/O | < 2 | 30 | IC50 [3]: 8300 nM; IC50 [4]: 1180 nM; IC50 [5]: > 25000 nM
O/N=C1/CCc2cc(Nc3c(-c4ccco4)nc4cnccn34)ccc21 | 4 | 1400 | –
CCOC(=O)c1nc2cnccn2c1Nc1ccc2c(c1)CC/C2=N\O | 16 | 3100 | –
O/N=C1/CCc2cc(Nc3csc4cnccc34)ccc21 | 32 | 7300 | –
Cc1ccc(-c2oc3cnccc3c2Nc2ccc3c(c2)CC/C3=N\O)cc1 | 3 | 2000 | –
O/N=C1/CCc2cc(Nc3c(-c4cccnc4)oc4cnccc34)ccc21 | < 2 | 960 | –
O/N=C1/CCc2cc(Nc3c(-c4cccnc4)nc4cnccn34)ccc21 | 47 | 16000 | –
O/N=C1/CCc2cc(Nc3c(-c4ccccc4)nc4cnccn34)ccc21 | 35 | 19000 | –

Further lines, with some results ahead:

IC50 [1] [nM] | IC50 [2] [nM] | SMILES | other results
40 | 5800 | CN(C)C(=O)c1sc2cnccc2c1Nc1ccc2c(c1)CC/C2=N/O | –
5 | 340 | CN(C)C(=O)c1oc2cnccc2c1Nc1ccc2c(c1)CC/C2=N\O | –
< 2 | 150 | O/N=C1\CCc2cc(Nc3c(-c4ccccn4)oc4cnccc34)ccc21 | –
3 | 170 | O/N=C1/CCc2cc(Nc3c(-c4cccnc4)sc4cnccc34)ccc21 | –
2 | 40 | CN(C)CCNC(=O)c1oc2cnccc2c1Nc1ccc2c(c1)CC/C2=N\O | Papp [6]: > 8 ×10⁻⁶ cm/s; Ratio [7]: 0.9; solubility [8]: > 1000 µg/mL
3 | 280 | CCOC(=O)c1sc2cnccc2c1Nc1ccc2c(c1)CC/C2=N/O | IC50 [3]: 50 nM; IC50 [4]: 129 nM; IC50 [5]: 616 nM
3 | 1500 | O/N=C1/CCc2cc(Nc3c(-c4ccccc4)sc4cnccc34)ccc21 | –
< 2 | 140 | CCCC(=O)c1sc2cnccc2c1Nc1ccc2c(c1)CC/C2=N/O | –
< 2 | 365 | Cc1cc(-c2oc3cnccc3c2Nc2ccc3c(c2)CC/C3=N\O)no1 | –
570 | 76000 | Clc1ccc(Nc2c(-c3ccccc3)nc3cnccn23)cc1 | –
0.2 | 5 | O/N=C1\CCc2cc(Nc3c(-c4ncccn4)oc4cnccc34)ccc21 | Papp [6]: > 8 ×10⁻⁶ cm/s; Ratio [7]: 0.9
